From ChEMBL document CHEMBL1817652, “Synthesis and mechanistic studies of a mitomycin dimer containing an eight-membered cyclic disulfide” (Bioorg Med Chem, 2011)
The source made the active and inactive calls. No cut-off for these calls is given here.

Assays:
[1] = Activation of the compound assessed as half life at 20 Equiv of Et3P by HPLC and TLC method; assay type: physicochemical
How it was run: (§1)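 Mitomycin at 0.03 mM final in buffered methanolic solution (0.1 M Tris-HCl, effective 'pH' 7.4), 25 °C, with added nucleophile (final 0.06–1.5 mM). Followed by UV–vis (200–600 nm) at ~373 nm, with mitosene products at ~313 nm, for more than two half-lives. Runs in duplicate and averaged. End-point 'pH' checked, mixtures analysed by HPLC and TLC against authentic samples.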

Nucleic Acid [2] = assay: Binding affinity to Escherichia coli pBR322 assessed as DNA interstand cross link at 0.1 mM after 2 hrs by agarose gel electrophoresis in presence of 5 equiv of Et3P; assay type: nucleic-acid assay
How it was run: (§2)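 EcoRI-linearized pBR322 plasmid DNA, deaerated with N2 for 15 min. Mitomycin (0.1–0.2 mM final, from 5 mM DMSO stock) and nucleophile (Et3P, L-DTT or GSH, 5 equiv, 0.5 mM final) added, then incubated 2 h at room temperature. Concentration scan with Et3P over […]. DNA extracted with phenol/chloroform and ethanol-precipitated, run on denaturing 1.2% alkaline agarose gel (40 mM NaOH, 1 mM EDTA), neutralised, stained, bands quantified.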

[3] = Activation of the compound assessed as half life at 10 Equiv of Et3P by HPLC and TLC method; assay type: physicochemical; how it was run: as §1
Nucleic Acid [4] = assay: Binding affinity to Escherichia coli pBR322 assessed as DNA interstand cross link at 0.1 mM after 2 hrs by agarose gel electrophoresis in presence of 5 equiv of L-ditiothreitol; assay type: nucleic-acid assay; how it was run: as §2
[5] = Activation of the compound assessed as half life at 40 Equiv of Et3P by HPLC and TLC method; assay type: physicochemical; how it was run: as §1
Nucleic Acid [6] = assay: Binding affinity to Escherichia coli pBR322 assessed as DNA interstand cross link at 0.5 mM after 6 mins by agarose gel electrophoresis in presence of 20 equiv of Et3P; assay type: nucleic-acid assay
[7] = Stability of the compound at 20 Equiv L-ditiothreitol measured after 3 days by HPLC and TLC method; assay type: physicochemical; conditions: read-out: Stability; how it was run: as §1
[8] = Stability of the compound at 20 Equiv of glutathione measured after 3 days by HPLC and TLC method; assay type: physicochemical; conditions: read-out: Stability; how it was run: as §1
Nucleic Acid [9] = assay: Binding affinity to Escherichia coli pBR322 assessed as DNA interstand cross link at 0.1 mM after 2 hrs by agarose gel electrophoresis in presence of 5 equiv glutathione; assay type: nucleic-acid assay; how it was run: as §2
[10] = Stability of the compound measured after 5 days by HPLC and TLC method; assay type: physicochemical; conditions: read-out: Stability
How it was run: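 Mitomycin at 0.03 mM final in buffered methanolic solution (0.1 M Tris-HCl, effective 'pH' 7.4), 25 °C, […]. Followed by UV–vis (200–600 nm) at ~373 nm. Runs in duplicate and averaged. HPLC and TLC analysis at the end.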

[11] = Activation of the compound assessed as half life at 5 Equiv of Et3P by HPLC and TLC method; assay type: physicochemical; how it was run: as §1
Nucleic Acid [12] = assay: Binding affinity to Escherichia coli pBR322 assessed as DNA interstand cross link at 0.05 to 0.25 mM after 2 hrs by agarose gel electrophoresis in presence of 5 equiv of Et3P; assay type: nucleic-acid assay; how it was run: as §2
[13] = Stability of the compound at 10 Equiv of L-ditiothreitol after 3 days by HPLC and TLC method; assay type: physicochemical; conditions: read-out: Stability; how it was run: as §1
[14] = Activation of the compound assessed as half life at 50 Equiv of Et3P by HPLC and TLC method; assay type: physicochemical; how it was run: as §1
[15] = Stability of the compound at 2 Equiv of Et3P measured after 5 days by HPLC and TLC method; assay type: physicochemical; conditions: read-out: Stability; how it was run: as §1
Nucleic Acid [16] = assay: Binding affinity to Escherichia coli pBR322 assessed as DNA interstand cross link at 0.2 mM after 2 hrs by agarose gel electrophoresis in presence of 5 equiv glutathione; assay type: nucleic-acid assay
How it was run: (§3)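 EcoRI-linearized pBR322 plasmid DNA, N2-deaerated 15 min, mitomycin added from DMSO stock (final 0.1–0.2 mM) with nucleophile (GSH, Et3P or L-DTT, 5 equiv) from DMSO stock; incubated room temperature 2 h. DNA phenol/CHCl3-extracted, EtOH-precipitated, resuspended in 10 mM Tris/1 mM EDTA pH 8.0. Run on denaturing 1.2% alkaline agarose gel (40 mM NaOH, 1 mM EDTA), neutralized, stained, bands quantified.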

Nucleic Acid [17] = assay: Binding affinity to Escherichia coli pBR322 assessed as DNA interstand cross link at 0.2 mM after 2 hrs by agarose gel electrophoresis in presence of 5 equiv of Et3P; assay type: nucleic-acid assay; how it was run: as §3
Nucleic Acid [18] = assay: Binding affinity to Escherichia coli pBR322 assessed as DNA interstand cross link at 0.2 mM after 2 hrs by agarose gel electrophoresis in presence of 5 equiv of L-ditiothreitol; assay type: nucleic-acid assay; how it was run: as §3
[19] = Stability of the compound at 20 Equiv of L-ditiothreitol after 5 days by HPLC and TLC method; assay type: physicochemical; conditions: read-out: Stability; how it was run: as §1
[20] = Stability of the compound at 20 Equiv of Et3P after 3 days by HPLC and TLC method; assay type: physicochemical; conditions: read-out: Stability; how it was run: as §1
[21] = Stability of the compound at 10 Equiv of Et3P after 3 days by HPLC and TLC method; assay type: physicochemical; conditions: read-out: Stability; how it was run: as §1
[22] = Stability of the compound at 50 Equiv of Et3P after 3 days by HPLC and TLC method; assay type: physicochemical; conditions: read-out: Stability; how it was run: as §1
[23] = Stability of the compound at 10 Equiv of L-ditiothreitol after 5 days by HPLC and TLC method; assay type: physicochemical; conditions: read-out: Stability; how it was run: as §1

CO[C@@]12[C@H](COC(N)=O)C3=C(C(=O)C(C)=C(NC[C@H]4CC[C@@H](CNC5=C(C)C(=O)C6=C(C5=O)[C@@H](COC(N)=O)[C@@]5(OC)[C@H]7N[C@H]7CN65)SS4)C3=O)N1C[C@@H]1N[C@@H]12
half-life [1]: 3.12 h
Activity (Nucleic Acid [2]): 83%
half-life [3]: 6.24 h
Activity (Nucleic Acid [4]): 77%

CO[C@@]12[C@H](OC(N)=O)C3=C(C(=O)C(C)=C(NCC4CCCCC(CNC5=C(C)C(=O)C6=C(C5=O)[C@@H](OC(N)=O)[C@@]5(OC)[C@H]7N[C@H]7CN65)SSC(CNC5=C(C)C(=O)C6=C(C5=O)[C@@H](OC(N)=O)[C@@]5(OC)[C@H]7N[C@H]7CN65)CCCCC(CNC5=C(C)C(=O)C6=C(C5=O)[C@@H](OC(N)=O)[C@@]5(OC)[C@H]7N[C@H]7CN65)SS4)C3=O)N1C[C@@H]1N[C@@H]12 (stereo partly drawn)
half-life [1]: 1.99 h
half-life [5]: 1.01 h
Activity (Nucleic Acid [6]): 35%

CO[C@@]12[C@H](COC(N)=O)C3=C(C(=O)C(C)=C(NCC4CCCCC(CNC5=C(C)C(=O)C6=C(C5=O)[C@@H](COC(N)=O)[C@@]5(OC)[C@H]7N[C@H]7CN65)SS4)C3=O)N1C[C@@H]1N[C@@H]12 (mixture of isomers)
remaining at 72 h [7]: < 10%
half-life [1]: 1.2 h
remaining at 72 h [8]: < 10%
Activity (Nucleic Acid [9]): 21%
Activity (Nucleic Acid [2]): 94%
remaining at 120 h [10]: < 10%
half-life [11]: 5.52 h
half-life [3]: 1.92 h
Activity (Nucleic Acid [12]): Active
remaining at 72 h [13]: < 10%
Activity (Nucleic Acid [4]): 95%
half-life [14]: 0.48 h
remaining at 120 h [15]: < 10%

CO[C@@]12[C@H](COC(N)=O)C3=C(C(=O)C(C)=C(N)C3=O)N1C[C@@H]1N[C@@H]12
Activity (Nucleic Acid [16]): 2%
Activity (Nucleic Acid [17]): 3%
Activity (Nucleic Acid [18]): 2%

CO[C@@]12[C@H](COC(N)=O)C3=C(C(=O)C(C)=C(NCC(O)CCCCC(O)CNC4=C(C)C(=O)C5=C(C4=O)[C@@H](COC(N)=O)[C@@]4(OC)[C@H]6N[C@H]6CN54)C3=O)N1C[C@@H]1N[C@@H]12 (mixture of isomers)
remaining at 120 h [19]: < 10%
remaining at 72 h [8]: < 10%
remaining at 72 h [20]: < 10%
Activity (Nucleic Acid [9]): 7%
Activity (Nucleic Acid [2]): 4%
remaining at 72 h [21]: < 10%
remaining at 120 h [10]: < 10%
remaining at 72 h [22]: < 10%
Activity (Nucleic Acid [4]): 6%
remaining at 120 h [23]: < 10%
